ChEMBL document CHEMBL3124896, “Optimization of the lactam side chain of 7-azaindenoisoquinoline topoisomerase I inhibitors and mechanism of action studies in cancer cells” (2014)
Blank lines part the entries; values can stand above or below the compound they belong to. Active and inactive are the calls of the source. The rule behind the calls is not given here.

Legend:
MCF7 = assay: Cytotoxicity against human MCF7 cells by SRB assay; format: functional
SN12C = assay: Cytotoxicity against human SN12C cells by SRB assay; format: functional
DU-145 [1] = assay: Cytotoxicity against human DU145 cells by SRB assay; format: functional
[2] = biological target: T1, DNA topoisomerase 1 (Homo sapiens) (UniProt P11387); assay: Inhibition of human recombinant topoisomerase 1 using radiolabeled DNA as substrate at 0.1 to 100 uM after 20 mins by SDS-PAGE
T1 sequence (whole entry): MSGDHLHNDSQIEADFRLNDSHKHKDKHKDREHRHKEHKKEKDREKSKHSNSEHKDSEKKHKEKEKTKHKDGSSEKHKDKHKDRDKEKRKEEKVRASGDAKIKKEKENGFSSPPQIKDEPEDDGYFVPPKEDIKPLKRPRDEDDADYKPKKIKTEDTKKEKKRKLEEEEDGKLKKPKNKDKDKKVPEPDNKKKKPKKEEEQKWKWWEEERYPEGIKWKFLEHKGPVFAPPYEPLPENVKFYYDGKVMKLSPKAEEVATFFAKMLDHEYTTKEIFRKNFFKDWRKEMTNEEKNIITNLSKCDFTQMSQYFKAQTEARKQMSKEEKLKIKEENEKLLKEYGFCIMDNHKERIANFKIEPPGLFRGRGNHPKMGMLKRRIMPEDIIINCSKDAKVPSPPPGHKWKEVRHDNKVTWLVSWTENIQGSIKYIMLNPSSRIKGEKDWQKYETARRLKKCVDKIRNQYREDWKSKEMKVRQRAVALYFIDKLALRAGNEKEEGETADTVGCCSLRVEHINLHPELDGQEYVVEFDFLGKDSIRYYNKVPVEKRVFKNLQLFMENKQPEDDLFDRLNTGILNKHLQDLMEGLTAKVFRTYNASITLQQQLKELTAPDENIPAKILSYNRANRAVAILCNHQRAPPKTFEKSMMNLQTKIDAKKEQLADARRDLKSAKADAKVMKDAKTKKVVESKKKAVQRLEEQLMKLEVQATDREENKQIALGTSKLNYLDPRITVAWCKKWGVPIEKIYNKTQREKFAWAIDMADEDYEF
Summary of the method: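 Baculovirus-purified human recombinant Top1 with ~2 nM of a 117 bp oligonucleotide, 3′-end-labeled with [α-32P]dGTP by Klenow fill-in. Drugs at 0.1, 1, 10, 100 μM; 25 °C, 20 min. Stopped with 0.5% SDS, run on 20% denaturing PAGE, phosphorimaged. Cleavage bands scored visually against camptothecin standard.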

OVCAR-3 = assay: Cytotoxicity against human OVCAR3 cells by SRB assay; format: functional
UACC-62 = assay: Cytotoxicity against human UACC62 cells by SRB assay; format: functional
HOP-62 = assay: Cytotoxicity against human HOP62 cells by SRB assay; format: functional
SF-539 = assay: Cytotoxicity against human SF539 cells by SRB assay; format: functional
HCT-116 [3] = assay: Cytotoxicity against human HCT116 cells by SRB assay; format: functional
HCT-116 [4] = assay: Cytotoxicity against human HCT116 cells transfected with Top1-siRNA after 72 hrs by MTT assay; format: functional; conditions: HCT-116, 72 h
Summary of the method: (§1)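 Cells were seeded 24 h before dosing and exposed continuously for 72 h. Growth was read by colorimetric MTS assay and expressed relative to vehicle-treated controls set at 100. GI50 is the level giving 50% growth inhibition, from at least two independent determinations. HCT116 and siTop1 cells were kept in RPMI 1640/10% FBS with 100 μg/mL hygromycin; RC0.1 in RPMI 1640/10% FBS.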

[5] = Resistance ratio of GI50 for human mitoxantrone-resistant H460 cells to GI50 for human H460 cells; format: functional
Summary of the method: (§2)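 Relative resistance = GI50 in the resistant subline divided by GI50 in the parental line. Both GI50s came from 72 h continuous-exposure MTS growth assays, each based on at least two independent determinations.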

[6] = biological target: T1, DNA topoisomerase 1 (Homo sapiens); assay: Inhibition of human recombinant topoisomerase 1 in human HCT116 cells assessed as DNA-protein cross linking at 1 uM incubated for 1 hr followed by compound washout measured after 1 hr; format: cell-based; conditions: HCT-116
Summary of the method: (§3)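 In HCT116 cells, Top1 cleavage complexes were quantified as DNA–protein cross-links by alkaline elution, plotting the fraction of DNA retained on the filter against time. Persistence was read 1 h after drug removal. The negative control was untreated cells given 30 Gy irradiation to create strand breaks.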

[7] = Cytotoxicity against human RC0.1 cells after 72 hrs by MTT assay; format: functional; summary of the method: as §1
[8] = biological target: T1, DNA topoisomerase 1 (Homo sapiens); assay: Inhibition of human recombinant topoisomerase 1 in human HCT116 cells assessed as reversal of topoisomerase 1-DNA cleavage complex stabilization at 1 uM incubated for 1 hr followed by compound washout measured after 24 hrs by DNA immunoblotting analysis; format: cell-based; conditions: HCT-116
Summary of the method: (§4)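 10^6 HCT116 cells were treated with 1 μM for 1 h, and for reversal were held in drug-free medium for the set times. Cells were lysed with DNAzol and genomic DNA was isolated and sonicated. Serial dilutions were slot-blotted onto membranes and Top1–DNA complexes detected with the C21 anti-Top1 monoclonal antibody by immunoblotting (ICE method).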

HCT-116 [9] = assay: Cytotoxicity against human HCT116 cells after 72 hrs by MTT assay; format: functional; conditions: HCT-116, 72 h; summary of the method: as §1
[10] = biological target: T1, DNA topoisomerase 1 (Homo sapiens); assay: Inhibition of human recombinant topoisomerase 1 in human HCT116 cells assessed as DNA-protein cross linking at 1 uM after 1 hr; format: cell-based; conditions: HCT-116; summary of the method: as §3
[11] = biological target: T1, DNA topoisomerase 1 (Homo sapiens); assay: Inhibition of human recombinant topoisomerase 1 using radiolabeled DNA as substrate after 20 mins by SDS-PAGE
Summary of the method: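 A 117 bp oligonucleotide was 3′-end-labelled with [α-32P]dGTP by Klenow fill-in. Reactions were stopped with 0.5% SDS and run on 20% denaturing polyacrylamide gels. Cleavage bands were scored visually on a semiquantitative scale.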

DU-145 [12] = assay: Cytotoxicity against human DU145 cells after 72 hrs by MTT assay; format: functional; conditions: DU-145, 72 h; summary of the method: as §1
HCT-116 [13] = assay: Resistance ratio of GI50 for human HCT116 cells transfected with Top1-siRNA to GI50 for human HCT116 cells; format: functional; summary of the method: as §2
[14] = biological target: T1, DNA topoisomerase 1 (Homo sapiens); assay: Inhibition of human recombinant topoisomerase 1 in human HCT116 cells assessed as reversal of topoisomerase 1-DNA cleavage complex stabilization at 1 uM incubated for 1 hr followed by compound washout measured up to 6 hrs by DNA immunoblotting analysis; format: cell-based; conditions: HCT-116; summary of the method: as §4
[15] = biological target: T1, DNA topoisomerase 1 (Homo sapiens); assay: Inhibition of human recombinant topoisomerase 1 in human HCT116 cells assessed as stabilization of topoisomerase 1-DNA cleavage complex at 1 uM after 1 hr by DNA immunoblotting analysis; format: cell-based; conditions: HCT-116; summary of the method: as §4
[16] = Cytotoxicity against human mitoxantrone-resistant H460 cells after 72 hrs by MTT assay; format: functional; conditions: NCI-H460, 72 h; summary of the method: as §1
HCT-116 [17] = assay: Cell cycle arrest in human HCT116 cells assessed as accumulation at S phase at 1 uM incubated for 1 hr followed by compound washout measured after 3 hrs by propidium iodide staining-based FACS analysis; format: functional
Summary of the method: (§5)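 HCT116 cells exposed to 1 μM drug for 1 h, then kept in drug-free medium for the stated times. Fixed cells were stained with propidium iodide and analysed by flow cytometry for DNA content histograms. Phase distributions were computed from the histograms.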

HCT-116 [18] = assay: Induction of DNA damage in human HCT116 cells assessed as induction of histone gamma-H2AX level at 1 uM after 1 hr by flow cytometry
[19] = Cytotoxicity against human KB 3.1 cells after 72 hrs by MTT assay; format: functional; conditions: KB 3-1, 72 h; summary of the method: as §1
HCT-116 [20] = assay: Cell cycle arrest in human HCT116 cells assessed as accumulation at G2 phase at 1 uM incubated for 1 hr followed by compound washout measured after 6 to 48 hrs by propidium iodide staining-based FACS analysis; format: functional; summary of the method: as §5
[21] = Resistance ratio of GI50 for vinblastine-resistant human KBV1 cells to GI50 for human KB 3.1 cells; format: functional
HCT-116 [22] = assay: Cell cycle arrest in human HCT116 cells at 1 uM after 1 hr by propidium iodide staining-based FACS analysis; format: functional; summary of the method: as §5
[23] = Cytotoxicity against vinblastine-resistant human KBV1 cells after 72 hrs by MTT assay; format: functional; conditions: KB-V1, 72 h; summary of the method: as §1
DU-145 [24] = assay: Resistance ratio of GI50 for human RC0.1 cells to GI50 for human DU145 cells; format: functional; summary of the method: as §2
HCT-116 [25] = assay: Cell cycle arrest in human HCT116 cells at 1 uM incubated for 1 hr followed by compound washout measured up to 1 hr by propidium iodide staining-based FACS analysis; format: functional; summary of the method: as §5
[26] = Cytotoxicity against human H460 cells after 72 hrs by MTT assay; format: functional; conditions: NCI-H460, 72 h; summary of the method: as §1

inhibition [2]: Active
SMILES: COc1cnc2c(c1)C(=O)c1c-2n(CCCN)c(=O)c2cc([N+](=O)[O-])ccc12
GI50 (MCF7): < 10 nM
GI50 (SN12C): 40 nM
GI50 (DU-145 [1]): 35 nM
GI50 (OVCAR-3): 98 nM
GI50 (UACC-62): 24 nM
GI50 (HOP-62): 19 nM
GI50 (SF-539): 73 nM
GI50 (HCT-116 [3]): 36 nM

inhibition [2]: Active
SMILES: COc1cnc2c(c1)C(=O)c1c-2n(CCCN(C)CCO)c(=O)c2cc([N+](=O)[O-])ccc12
GI50 (MCF7): 13 nM
GI50 (SN12C): 39 nM
GI50 (DU-145 [1]): 36 nM
GI50 (OVCAR-3): 180 nM
GI50 (UACC-62): 29 nM
GI50 (HOP-62): 28 nM
GI50 (SF-539): 34 nM
GI50 (HCT-116 [3]): 49 nM

inhibition [2]: Active
SMILES: COc1cnc2c(c1)C(=O)c1c-2n(CCCNCCO)c(=O)c2cc([N+](=O)[O-])ccc12
GI50 (MCF7): < 10 nM
GI50 (SN12C): < 10 nM
GI50 (DU-145 [1]): < 10 nM
GI50 (OVCAR-3): 35 nM
GI50 (UACC-62): < 10 nM
GI50 (HOP-62): < 10 nM
GI50 (SF-539): 14 nM
GI50 (HCT-116 [3]): < 10 nM

inhibition [2]: Active
SMILES: COc1cnc2c(c1)C(=O)c1c-2n(CCCN2CCC(O)CC2)c(=O)c2cc([N+](=O)[O-])ccc12
GI50 (MCF7): < 10 nM
GI50 (SN12C): < 10 nM
GI50 (DU-145 [1]): < 10 nM
GI50 (OVCAR-3): 58 nM
GI50 (UACC-62): < 10 nM
GI50 (HOP-62): < 10 nM
GI50 (SF-539): 10 nM
GI50 (HCT-116 [3]): 10 nM

Further lines, the compound ahead of its results:

SMILES: COc1cnc2c(c1)C(=O)c1c-2n(CCCN2CCOCC2)c(=O)c2cc([N+](=O)[O-])ccc12
GI50 (HCT-116 [4]): 112 nM
RatioGI50 [5]: 5.25
inhibition [6]: Active
GI50 [7]: 1050 nM
inhibition [8]: Active
GI50 (HCT-116 [9]): 126 nM
inhibition [10]: Active
inhibition [11]: Active
GI50 (DU-145 [12]): 141 nM
RatioGI50 (HCT-116 [13]): 0.89
inhibition [14]: Active
inhibition [15]: Active
GI50 [16]: 178 nM
Activity (HCT-116 [17]): Active
Activity (HCT-116 [18]): 37.6%
GI50 [19]: 562 nM
Activity (HCT-116 [20]): Active
RatioGI50 [21]: 0.74
Activity (HCT-116 [22]): Active
GI50 [23]: 417 nM
RatioGI50 (DU-145 [24]): 7.41
Activity (HCT-116 [25]): Active
GI50 [26]: 33.9 nM

SMILES: COc1cnc2c(c1)C(=O)c1c-2n(CCCN(C)C)c(=O)c2cc(OC)c(OC)cc12
inhibition [11]: Active

SMILES: COc1cnc2c(c1)C(=O)c1c-2n(CCCN2CCOCC2)c(=O)c2cc(OC)c(OC)cc12
inhibition [11]: Active

SMILES: O=C1c2cccnc2-c2c1c1ccc([N+](=O)[O-])cc1c(=O)n2CCCN1CCOCC1
inhibition [11]: Active
